# Bioassay records (PubChem)
# HNF4A DNA FP = change in binding of human HNF4 alpha to DNA; actives 0.3% (n = 360,000); AID 1224865; P41235; HNF4a-FITC DNA binding, fluorescence polarization, 1 h; activity change, % at 10 µM; in the data active = activity change above about 30%, passing the limit was not always enough
# Target sequence (P41235 whole entry, looked up): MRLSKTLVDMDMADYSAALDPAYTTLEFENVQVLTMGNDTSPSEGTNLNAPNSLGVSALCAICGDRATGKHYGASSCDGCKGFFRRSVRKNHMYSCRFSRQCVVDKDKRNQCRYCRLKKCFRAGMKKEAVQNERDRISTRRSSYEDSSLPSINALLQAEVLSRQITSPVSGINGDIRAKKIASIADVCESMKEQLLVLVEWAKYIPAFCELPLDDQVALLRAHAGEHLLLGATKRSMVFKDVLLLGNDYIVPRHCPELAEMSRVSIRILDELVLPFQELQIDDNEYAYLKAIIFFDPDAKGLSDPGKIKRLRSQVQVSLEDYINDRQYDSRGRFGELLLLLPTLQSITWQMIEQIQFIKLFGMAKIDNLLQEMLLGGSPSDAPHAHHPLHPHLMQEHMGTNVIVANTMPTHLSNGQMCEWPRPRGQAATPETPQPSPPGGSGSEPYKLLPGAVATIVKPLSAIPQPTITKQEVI
# TPT1 inhibitor = inhibitors of Candida albicans tRNA 2'-phosphotransferase TPT1. recombinant caTPT1, FP RNA substrate dephosphorylation. inhibition, % at 5 µM. actives 0.81% (n = 300,000). AID 1962;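 active = inhibition above the mean of all tested compounds plus 3 SD, set per screening campaign, cut at about 24% in these data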;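 also: plate controls were DMSO alone for no effect and ferristatin control at 100 nM for full effect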
# Rpn11 inh = blocks the human proteasome subunit Rpn11 | O00487 | AID 588493 | human 26S proteasome, Ub4-pepOG fluorescence polarization; 20S core pre-blocked with epoxomicin | inhibition, % at 20 µM | actives 0.59% (n = 360,000);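 active = inhibition at 20 µM, scaled to each plate's controls, above about 33%, limit read from the data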
# CSN inh = CSN deneddylation inhibition; Q92905; Purified CSN, SCF-Nedd8-OG deneddylation, fluorescence polarization; inhibition, % at 12.5 µM; actives 0.38% (n = 360,000); AID 651999;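 active = pattern-corrected inhibition above about 35%, with an unprinted fluorescence ratio check between 0.5 and 1.5, limit read from the data, passing the limit was not always enough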;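 also: 0% = enzyme with substrate and 100% = substrate without enzyme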
#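 Assay system: purified human Csn5 enzyme expressed in HEK293T cells; measure: % inhibition; also added: SCFSkp2-Nedd8OG substrate at 10 nM final; technique: fluorescence polarization; times: reaction 90 min, room temperature; medium: Tris buffer pH 7.5, NaCl, DTT, Tween-20, trehalose, ovalbumin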
# caTPT1 confirm = confirmation of Candida albicans TPT1 inhibitors. shares compounds with TPT1 inhibitor. recombinant caTPT1, fluorescence polarization, RNase T1 coupled. inhibition, % at 5 µM. actives 74% (n = 2,400);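 active = inhibition above the primary screen limit, the mean inhibition of all tested compounds plus 3 SD, cut at about 25% in these data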
# RNase T1 counter = RNase T1 inhibition in TPT1 counter-screen. shares compounds with TPT1 inhibitor. RNase T1 cleavage, fluorescence polarization, 1536-well. inhibition, % at 5 µM. actives 83% (n = 2,400);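 active = inhibition above the solvent-only control well mean plus 3 SD, limit set per screening run, cut at about 23% in these data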;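 also: plate controls were DMSO wells with enzyme for no effect and wells without RNase T1 for full effect; inhibitors block cleavage so intact labeled substrate keeps polarization high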
# Target sequence (P00651 whole entry, looked up): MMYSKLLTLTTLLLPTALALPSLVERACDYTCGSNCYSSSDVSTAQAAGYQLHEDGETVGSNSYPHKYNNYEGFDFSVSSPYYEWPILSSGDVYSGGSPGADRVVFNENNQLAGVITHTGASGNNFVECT
# * hit, by the source's call; / = no result given. Compounds with a hit are over-represented: about 1.5% of the library has one in this group of screens.
SMILES,HNF4A DNA FP,TPT1 inhibitor,Rpn11 inh,CSN inh,caTPT1 confirm,RNase T1 counter
N=C1/C(=C\c2coc3ccccc3c2=O)C(=O)N=C2SC(c3ccncc3)=NN12,52.2,79.0*,/,70.2,70.6*,84.2*
CC(C)N(C(=O)N1CCN(c2ccnc3cc(Cl)ccc23)CC1)C(C)C,0.6,/,2.2,0.4,/,/
CCOc1ccc(C2C(C#N)=C(N)SC(N)=C2C#N)cc1OC,/,114.9*,/,/,39.2*,56.5*
C[C@@H](c1ccccc1)N1C[C@H](COCc2ccccc2)Oc2cc(N3CC[C@@H](O)C3)ccc2S1(=O)=O,-2.5,/,/,2.2,/,/
CCN(CC)c1ccc2cc(-c3nc4ccccc4n3C)c(=O)oc2c1,8.6,80.8*,9.2,11.2,80.6*,84.8*
CCCNC(=O)[C@H](Cc1c[nH]c2ccccc12)NC(=O)c1ccccc1Cl,5.1,-0.2,7.2,-6.1,/,/
Cc1ccccc1NC(=S)Nc1cccc2cnccc12,2.9,-1.4,5.4,29.4,/,/
O=C(O)C(=O)/C(=C\c1cccc2ccccc12)c1ccc2ccccc2n1,19.9,49.0*,/,20.0,89.1*,102.3*
CCOc1ccc(-c2nc(C#N)c(N3CCN(C)CC3)o2)cc1,1.6,76.5*,-1.9,-2.1,4.6,5.2
COc1cc(/C=C(\C#N)c2nc3ccccc3o2)ccc1O,190.0,163.5*,/,109.4,169.9*,156.3*
O=C(c1ccc2c3c(cccc13)CC2)C1CCCN(C(=O)c2cccnc2)C1 (centres undefined),0.7,1.1,3.8,0.4,/,/
CCOC(=O)/C=C1\SCC(=O)N1Cc1nnc(-c2ccccc2Br)o1,30.9,30.6*,21.1,17.0,31.4*,40.3*
Cc1cc(=O)oc2cc(NC(=O)c3cccc(S(C)(=O)=O)c3)ccc12,-2.2,4.3,-1.4,0.6,/,/
Cc1ccc(S(=O)(=O)N2CCC3(CC2)OCCN3S(=O)(=O)c2c(C)cc(C)cc2C)cc1,0.3,3.5,-1.7,2.1,/,/
COc1ccccc1C(=O)COC(=O)c1cc(=O)[nH]c2ccccc12,-3.7,0.1,-3.3,2.7,/,/
Cc1ccc(C)c(C(=O)Nc2nc3ccccc3[nH]2)c1,0.0,24.8*,-7.5,0.2,8.7,15.2
COc1cc(/C=C2/C(=N)N3C(=NC2=O)SN=C3S(C)(=O)=O)ccc1OS(=O)(=O)c1ccccc1,/,27.9*,/,/,15.9,23.2*
N#CC1=C(N)SC(N)=C(C#N)C1c1ccc([N+](=O)[O-])cc1,20.1,40.1*,56.7*,25.9,6.9,8.7
Cc1ccc(S(=O)(=O)N2C[C@H]3C(=O)C[C@@H](c4ccccc4F)N(S(=O)(=O)c4ccc(C)cc4)[C@H]3C[C@H]2c2ccccc2)cc1,6.1,/,-2.4,-1.4,/,/
COc1ccccc1/C=C/C=C1\Oc2c(ccc(O)c2CN2CCN(CCO)CC2)C1=O,40.1*,39.4*,/,64.0,46.0*,54.4*
CCCCCC(O)CCC(=O)NNC1=CC(=O)CC(C)(C)C1 (centres undefined),4.0,68.9*,-3.9,-9.2,8.6,11.2
O=C(O)c1ccccc1NC(=O)C(Cc1ccccc1)N1C(=O)c2ccccc2C1=O (centres undefined),-1.4,1.0,-0.3,-5.4,/,/
Cc1ccc(S(=O)(=O)c2c(N)n(Cc3ccco3)c3nc4ccccc4nc23)cc1,-12.3,27.3*,4.0,-13.4,18.2,29.0*
O=C(O)C1Nc2c(O)cc(Cl)c([N+](=O)[O-])c2C2C=CCC12 (centres undefined),-76.7,84.5*,30.3,83.5,15.0,9.9
CN1/C(=C/C=C(C#N)C#N)C(C)(C)c2ccccc21,-96.2,12.9,8.0,-105.1,/,/
SMILES,HNF4A DNA FP,TPT1 inhibitor,Rpn11 inh,CSN inh,caTPT1 confirm,RNase T1 counter
CCNc1ccccc(C(=O)/C=C/c2ccc3c(c2)OCO3)c1=O,3.4,26.4*,2.6,12.7,14.9,18.9
COCCNC(=O)C1(C)CCCN(Cc2csc3ccccc23)C1 (centres undefined),-3.2,/,-0.8,-1.7,/,/
CCCN(CC(=O)Nc1ccccc1C)C(=O)CCCc1c[nH]c2ccccc12,2.0,/,2.9,7.0,/,/
COc1cc(OC)cc(C(C(=O)NCc2ccccc2)N(Cc2ccco2)C(=O)c2ccno2)c1 (centres undefined),10.8,41.9*,29.5,16.6,16.0,25.0*
CC1(C)CC2CC(C)(CN2C(=O)COC(=O)c2ccccc2C(F)(F)F)C1 (centres undefined),-1.2,/,0.4,0.4,/,/
O=C1c2cccc3c(N4CCCCC4)ccc(c23)C(=O)N1CCO,-29.7,49.9*,-103.1,-70.1,3.8,18.1
Cc1ccc2c(c1)N(CC(=O)N1CCCCC1)C(=O)C(C)O2 (centres undefined),-2.6,-0.7,-1.6,5.1,/,/
Oc1c(C=Nc2ccccc2)sc(=S)n1Cc1ccccc1,24.2,42.8*,34.5,14.9,43.3*,59.4*
Cc1cccc(C)c1NC(=O)/C(C#N)=C/c1ccsc1,-0.6,3.2,-1.3,1.9,/,/
CCCc1cc(-n2ccnc2)n2c(nc3ccccc32)c1C#N,59.3*,117.9*,/,31.1,101.5*,104.0*
CN(C)c1ccc(/C=C(/NC(=O)c2ccccc2Cl)C(=O)NCCN2CCOCC2)cc1,4.7,47.5*,22.0,4.6,120.3*,128.5*
CCOc1ccc(C2C(C#N)=C(N)SC(N)=C2C#N)cc1OCC,138.5,126.0*,/,124.3,132.0*,127.7*
CN(C)c1ccc(/C=C(/NC(=O)c2ccccc2)C(=O)NCCN2CCOCC2)cc1,5.3,48.5*,25.2,9.1,11.4,17.0
COc1ccc(NC(=O)CCc2nnc3ccc(NCc4ccco4)nn23)cc1,1.5,-2.3,-3.6,0.2,/,/
Cc1ccc(/C=C(\NC(=O)c2ccccc2)C(=O)N2CCCCC2)cc1,0.9,-3.8,-6.1,0.6,/,/
C#CCOc1ccc(/C=C2\SC(=S)N(Cc3cccnc3)C2=O)cc1,0.3,-2.7,-2.0,-13.3,/,/
COc1ccc(NC(=O)c2cc(S(=O)(=O)Nc3ccc(OC)cc3)cs2)cc1,1.1,47.4*,-0.3,-4.9,5.5,6.9
CCN(CC)c1ccc2cc(-c3nnc(-c4ccccc4)o3)c(=O)oc2c1,-80.2,117.1*,0.6,-78.7,122.2*,114.9*
Cc1ccc2c(c1)C1C=CCC1C(C(=O)O)N2 (centres undefined),/,13.8,/,/,/,/
CCN(CC)c1ccc(/C=C(\C#N)C(N)=S)cc1,102.5,104.1*,/,-75.8,-3.4,9.9
COc1cc(/C=C2/C(=O)NN(c3cccc(Cl)c3)C2=O)cc(OC)c1O,-0.7,123.8*,/,27.6,151.2*,150.3*
CCC1Cc2[nH]c(=S)[nH]c(=O)c2C(c2ccc(F)cc2)O1 (centres undefined),1.6,/,-0.3,-0.3,/,/
